From ChEMBL document CHEMBL3272208, “(Vinylaryloxy)acetic acids. A new class of diuretic agents. 3. ((2-Nitro-1-alkenyl)aryloxy)acetic acids” (1976)

Legend:
Canis familiaris [1] = assay: Diuretic activity in mongrel dog assessed as chloride level in excreted urine at 1 mg/kg, iv measured between 15 to 45 mins after dosage (reference value: 1 to 70 uequiv/min); assay type: functional, Canis lupus familiaris
In short: (§1)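 Compounds were given iv to dogs as Na salts in H2O. The baseline is the mean of two 15-min periods before dosing. The response is the mean of two consecutive 15-min periods of maximal Na+ excretion, usually 15–45 min post-dose. Na+, K+ and Cl- are in μequiv/min and urine volume in ml/min, reported as control/drug.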

Canis familiaris [2] = assay: Diuretic activity in mongrel dog assessed as potassium level in excreted urine at 1 mg/kg, po measured for 6 hrs (reference value: 1 mequivalents); assay type: functional, Canis lupus familiaris
Canis familiaris [3] = assay: Diuretic activity in mongrel dog assessed as chloride level in excreted urine at 1 mg/kg, po measured for 6 hrs (reference value: 2 mequivalents); assay type: functional, Canis lupus familiaris
Canis familiaris [4] = assay: Diuretic activity in mongrel dog assessed as volume of excreted urine at 1 mg/kg, iv measured between 15 to 45 mins after dosage (reference value: 1 to 4 ml/min); assay type: functional, Canis lupus familiaris
In short: as §1, with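 “H2O. […]” for “H2O.”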

Canis familiaris [5] = assay: Diuretic activity in mongrel dog assessed as potassium level in excreted urine at 1 mg/kg, iv measured between 15 to 45 mins after dosage (reference value: 6 to 47 uequiv/min); assay type: functional, Canis lupus familiaris
In short: as §1, with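 “H2O. […]” for “H2O.”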

Canis familiaris [6] = assay: Diuretic activity in mongrel dog assessed as volume of excreted urine at 1 mg/kg, po measured for 6 hrs (RVb = 180 ml)
Canis familiaris [7] = assay: Diuretic activity in mongrel dog assessed as sodium level in excreted urine at 1 mg/kg, po measured for 6 hrs (reference value: 2 mequivalents); assay type: functional, Canis lupus familiaris
Canis familiaris [8] = assay: Diuretic activity in mongrel dog assessed as sodium level in excreted urine at 1 mg/kg, iv measured […] after dosage (reference value: 3 to 95 uequiv/min); assay type: functional, Canis lupus familiaris; in short: as §1
Canis familiaris [9] = assay: Diuretic activity in mongrel dog assessed as sodium level in excreted urine at 10 mg/kg, iv measured […] after dosage (reference value: 5 to 66 uequiv/min); assay type: functional, Canis lupus familiaris
In short: as §1, with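 “H2O. […]” for “H2O.”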

Canis familiaris [10] = assay: Diuretic activity in mongrel dog assessed as volume of excreted urine at 10 mg/kg, iv measured between 15 to 45 mins after dosage (reference value: 1 to 4 ml/min); assay type: functional, Canis lupus familiaris
In short: as §1, with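 “H2O. […]” for “H2O.”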

Canis familiaris [11] = assay: Diuretic activity in mongrel dog assessed as potassium level in excreted urine at 10 mg/kg, iv measured between 15 to 45 mins after dosage (reference value: 7 to 63 uequiv/min); assay type: functional, Canis lupus familiaris
In short: as §1, with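 “H2O. […]” for “H2O.”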

Canis familiaris [12] = assay: Diuretic activity in mongrel dog assessed as chloride level in excreted urine at 10 mg/kg, iv measured between 15 to 45 mins after dosage (reference value: 3 to 64 uequiv/min); assay type: functional, Canis lupus familiaris; in short: as §1
Canis familiaris [13] = assay: Diuretic activity in mongrel dog assessed as volume of excreted urine at 5 mg/kg, iv measured between 15 to 45 mins after dosage (reference value: 1 to 5 ml/min); assay type: functional, Canis lupus familiaris
In short: as §1, with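 “H2O. […]” for “H2O.”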

Canis familiaris [14] = assay: Diuretic activity in mongrel dog assessed as potassium level in excreted urine at 5 mg/kg, iv measured between 15 to 45 mins after dosage (reference value: 12 to 70 uequiv/min); assay type: functional, Canis lupus familiaris
In short: as §1, with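 “H2O. […]” for “H2O.”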

Canis familiaris [15] = assay: Diuretic activity in mongrel dog assessed as sodium level in excreted urine at 5 mg/kg, iv measured […] after dosage (reference value: 1 to 91 uequiv/min); assay type: functional, Canis lupus familiaris
In short: as §1, with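 “H2O. […]” for “H2O.”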

Canis familiaris [16] = assay: Diuretic activity in mongrel dog assessed as chloride level in excreted urine at 5 mg/kg, iv measured between 15 to 45 mins after dosage (reference value: 1 to 65 uequiv/min); assay type: functional, Canis lupus familiaris
In short: as §1, with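 “H2O. […]” for “H2O.”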

| Compound | Activity (Canis familiaris [1]) [uEq/min] | Activity (Canis familiaris [4]) [mL/min] | Activity (Canis familiaris [5]) [uEq/min] | Activity (Canis familiaris [8]) [uEq/min] | Activity (Canis familiaris [9]) [uEq/min] | Activity (Canis familiaris [10]) [mL/min] | Activity (Canis familiaris [11]) [uEq/min] | Activity (Canis familiaris [12]) [uEq/min] | further results |
| --- | --- | --- | --- | --- | --- | --- | --- | --- | --- |
| C/C(=C\c1ccc(OCC(=O)O)cc1Cl)[N+](=O)[O-] | 765 | 7 | 92 | 683 | – | – | – | – | Activity (Canis familiaris [2]): 5 milliequivalent; Activity (Canis familiaris [3]): 22 milliequivalent; Activity (Canis familiaris [6]): 402 mL; Activity (Canis familiaris [7]): 16 milliequivalent |
| O=C(O)COc1ccc(/C=C/[N+](=O)[O-])cc1Cl | – | – | – | – | 201 | 3 | 65 | 146 | – |
| O=C(O)COc1c(Cl)cc(Cl)cc1/C=C/[N+](=O)[O-] | – | – | – | – | – | – | – | – | Activity (Canis familiaris [13]): 2 mL/min; Activity (Canis familiaris [14]): 33 uEq/min; Activity (Canis familiaris [15]): 33 uEq/min; Activity (Canis familiaris [16]): 3 uEq/min |
| O=C(O)COc1ccc(/C=C/[N+](=O)[O-])c(Cl)c1Cl | 47 | 4 | 7 | 132 | – | – | – | – | – |
| CC/C(=C\c1cc(Cl)cc(Cl)c1OCC(=O)O)[N+](=O)[O-] | – | – | – | – | 71 | 3 | 29 | 6 | – |
| CCCCC/C(=C\c1ccc(OCC(=O)O)c(Cl)c1Cl)[N+](=O)[O-] | 269 | 3 | 56 | 179 | – | – | – | – | Activity (Canis familiaris [2]): 3 milliequivalent; Activity (Canis familiaris [3]): 9 milliequivalent; Activity (Canis familiaris [6]): 413 mL; Activity (Canis familiaris [7]): 10 milliequivalent |
| CC/C(=C\c1cccc(OCC(=O)O)c1)[N+](=O)[O-] | – | – | – | – | 452 | 7 | 76 | 639 | – |
| CC/C(=C\c1ccc(OCC(=O)O)c(Cl)c1Cl)[N+](=O)[O-] | 1295 | 10 | 89 | 1174 | – | – | – | – | Activity (Canis familiaris [2]): 5 milliequivalent; Activity (Canis familiaris [3]): 28 milliequivalent; Activity (Canis familiaris [6]): 465 mL; Activity (Canis familiaris [7]): 26 milliequivalent |
| CC(=O)/C=C/c1ccc(OCC(=O)O)c(Cl)c1Cl | – | – | – | – | – | – | – | – | Activity (Canis familiaris [13]): 8 mL/min; Activity (Canis familiaris [14]): 76 uEq/min; Activity (Canis familiaris [15]): 911 uEq/min; Activity (Canis familiaris [16]): 1080 µequiv/min |
| C/C(=C\c1ccc(C(=O)O)cc1Cl)[N+](=O)[O-] | – | – | – | – | 364 | 7 | 45 | 335 | – |
| C/C(=C\c1ccc(OCC(=O)O)c2ccccc12)[N+](=O)[O-] | 1659 | 15 | 128 | 1612 | – | – | – | – | Activity (Canis familiaris [2]): 7 milliequivalent; Activity (Canis familiaris [3]): 39 milliequivalent; Activity (Canis familiaris [6]): 538 mL; Activity (Canis familiaris [7]): 33 milliequivalent |
| CCCC/C(=C\c1ccc(OCC(=O)O)c(Cl)c1Cl)[N+](=O)[O-] | 364 | 4 | 78 | 322 | – | – | – | – | – |
| CC/C(=C\c1ccc(C(=O)O)cc1Cl)[N+](=O)[O-] | – | – | – | – | 182 | 3 | 63 | 146 | – |
| C/C(=C\c1cc(Cl)ccc1OCC(=O)O)[N+](=O)[O-] | 7 | 2 | 17 | 22 | – | – | – | – | – |
